The data set relates to MS2 coat protein. In words: apparent Kd, MS2 coat protein; higher = weaker binding; RNA-MaP array; FMN 200 µM where present. In short, it runs like this:
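The titrant was SNAP-549-labelled MS2 coat protein, run from 0.7 or 1.5 nM in doubling steps to 3 µM. It was applied to designs transcribed by stalled E. coli RNA polymerase on Illumina sequencing-chip clusters, without ligand first and then with constant ligand, in 100 mM Tris-HCl pH 7.5, 80 mM KCl, 4 mM MgCl2, BSA, DTT, yeast tRNA and Tween-20. The apparent Kd is the median of filtered per-cluster binding-curve fits, with green signal normalised to red-channel RNA signal and control-cluster median Fmax.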

The mark [1] stands for this setting: designed as: OFF switch for flavin mononucleotide, no ligand.
Setting [2] is: ligand present: flavin mononucleotide, designed as: OFF switch for flavin mononucleotide.
The mark [3] stands for this setting: designed as: ON switch for flavin mononucleotide, no ligand.
Where [4] appears, read: ligand present: flavin mononucleotide, designed as: ON switch for flavin mononucleotide.

These results are taken from the EternaBench riboswitch data.

In the case of “AACAGUACAGGAUAUACAUGAGGAUCACCCAUGUGAGAAUUAAGUGGCGUACCACUAUGUAGAAGGGUACUGGA”, the apparent Kd (as a rule, a dissociation constant that holds for the conditions of the assay) stood at 103 nM under setting [1] and 225 nM under setting [2].
Regarding “GCCAUCGCAUGAGGAUAUGGCACCGUUUCGGUGCCAGAAGGCAUGUCAUAAGACAUGAGGAUCACCCAUGUGGUUAAGAUGGCA”, the “apparent Kd” value was determined as 865 nM under setting [3] and 50.9 nM under setting [4].
For the sequence “GCAUGGAAAGUGAGGAUAUACCACUGGAUACAGUGGUAGAAGGCACAUGAGGAUCACCCAUGUUUCUACCAUGC”, the “apparent Kd” value reads like this: under setting [1], 13.4 nM; under setting [2], 19.1 nM.
On the same counts, the results for “GUUCUUCCUGUAAGGAUAUCCAUGUAUCAGUUUAUGGAGAAGGUACAUGAGGAUCACCCAUGUCACCCGCGUUA” are 20.1 nM and 46.1 nM.
Take “AAACAUGUCCGAGGAUAUCUGAGAUCAUUUUCAAGAGAAGGCGGACAUGAGGAUCACCCAUGUCUCUCCUCAUCAACUCCACAU”: the “apparent Kd” value runs as follows: under setting [1], 7.47 nM; under setting [2], 39.1 nM.
For “GUUUAGUGAGGAUAUGUGGCUUCGAUCGUGAGAUCGAGGCUACAGAAGGCACAUGAGGAUCACCCAUGUUCCUG”, the “apparent Kd” value runs as follows: under setting [1], 16 nM; under setting [2], 64.3 nM.
Regarding “AUGUGGUUCCCGGCCAUCGUGUACGAGGAUAUCCUCGAACAUGAGGAUCACCCAUGUAACGUUGUGGAGAAGGCGUACGCUUGG”, the “apparent Kd” value under setting [3] came to 130 nM and the “apparent Kd” value under setting [4] was 7.73 nM.
As for “ACAGCGUGAGGAUAUACAUGAGGAUCACCCAUGUAUGGCAGGUUAUCCUGUCGUAUGUGUAGAAGGCACGCUGU”, the “apparent Kd” value by setting is: under setting [1], 60.3 nM; under setting [2], 73.7 nM.
“UGAUAGGACAGAGGAUAUGCCGAUAGGAUCUACUAUCGAAGAAUCCUCACAUGAGGAUCACCCAUGUAGAAGGCUGUUCUAUCU”: the “apparent Kd” value was 8.18 nM under setting [1] and 33 nM under setting [2].
For the sequence “UUGGACGUCUUAGGAUAUGUAGGAUAUUCCUACAUGAGGAUCACCCAUGUUGACAUGGAAGAAGGACAGAAGGACGAUGUCCAU”, the “apparent Kd” value under setting [3] stood at 418 nM and the “apparent Kd” value under setting [4] stood at 11.2 nM.
On to “GUGGUCAGACAUGAGGAUCACCCAUGUGGAAUAAAUAAGGAAUAGGAUAUCGAAUAUAGGAUAUACGAGAAGGGUUGGUUGGUG”, for which the “apparent Kd” value came out at 121 nM under setting [3] and 131 nM under setting [4].
On the same counts, the results for “AACCUAUUACAGAAGGCCAGCUACAUGAGGAUCACCCAUGUCGAGUCAUGGAGGAUAUGUAGUAAUUUACACGCGGGUGAGUAC” are 51.6 nM and 6.25 nM.
As to “UUAGCAACAUGAGGAUCACCCAUGUAGGAUAUCGCUAUUGUAAUCAUGAAACAUGAUUACAAUAGCGAGAAGGACAUAUGCUAG”, the “apparent Kd” value worked out at 9.88 nM under setting [1] and 10.7 nM under setting [2].
Regarding “AACUGACAUGAGGAUCACCCAUGUCAGGAUAUGACAUCGAAAAUAAAAUAAAUCGUUGUCAGAAGGGACAUGGG”, the “apparent Kd” value is, setting by setting: under setting [1], 21.4 nM; under setting [2], 19.3 nM.
Turning to “CACGUCAGGAAACGGAGCGGCCAACAUGAGGAUCACCCAUGUGAGGAUAUGCCUACUAAAAGUAGGCAGAAGGCACAGAAGGCA”, the “apparent Kd” value stood at 38.2 nM under setting [1] and 160 nM under setting [2].
Regarding “UUAUUAGCAGGAUAUAUCCGGGAUAACAUGAGGAUCACCCAUGUGACCGCUUGAUAUCCUAUAGAAGGGCUUUAUU”, the “apparent Kd” value runs as follows: under setting [1], 19.9 nM; under setting [2], 31.4 nM.
As to “AAAAAACAUGAGGAUCACCCAUGUCGAAAGACAUGAGGAUAUGUACAGACUUCGGUCUGUACAGAAGGCAUGUCUU”, the “apparent Kd” value stood at 37.3 nM under setting [3] and 15.2 nM under setting [4].
Regarding “AUUAUACAUGAGGAUCACCCAUGUAAUUAAUUAAUUAAGAUCAAGGAUAUCAGCUCGUUUAGAGCUGAGAAGGUGAUCACAUGU”, the “apparent Kd” value under setting [3] amounted to 356 nM and the “apparent Kd” value under setting [4] came to 295 nM.
As for “GGAUGACAAAGUCAUCCCUGACGAACAUGAGGAUCACCCAUGUAGGAUAUGCUACUCAAAGAGUAGCAGAAGGACAUGUGUCUU”, the “apparent Kd” value worked out at 31.2 nM under setting [1] and 150 nM under setting [2].
Take “AUGGUUCGAUUAGGAUAUUAUAGAUUGAAUAGUAUGAUUUACAUGAGGAUCACCCAUGUUACAUAUAAGAAGGAAUCGAAUCAU”: the “apparent Kd” value reads like this: under setting [1], 20.1 nM; under setting [2], 11.6 nM.
On to “GCUUGUGAAGGAUAUACUGGCGACAUGCGCUCGACACGCGCACAUGAGGAUCACCCAUGUAGAAGGUCAAACAU”, for which the “apparent Kd” value was found to be 20.9 nM under setting [1] and 21.3 nM under setting [2].
With “AGGAAACAUGAGGAUCACCCAUGUAAAAGGUGGUUAGGAUAUGCGAUAAUAAAAAUAAUAGCAGAAGGGACAAGAA”, the “apparent Kd” value by setting is: under setting [3], 511 nM; under setting [4], 432 nM.
Regarding “GGAUAGGUCAGAGGAUAUACGUGCUAGAGAUACUAGCAAAAUUUCCUCACAUGAGGAUCACCCAUGUAGAAGGCUGUCCUAUCG”, the “apparent Kd” value under setting [1] is 12.4 nM and the “apparent Kd” value under setting [2] stood at 278 nM.
On the same counts, the results for “CUCAUGAGAGGAUAUACAUGAGGAUCACCCAUGUGGUCAUCUCCUCGGGCUCCAUUACGUAGAAGGCUCAUUUG” are 41.4 nM and 88.4 nM.
On the same counts, the results for “AUUUCGUUAUCAGGAUAUGGACAGGCCUGUCCGUAUUGAGACAGUAACAUGAGGAUCACCCAUGUCCAGAAGGGAUCGAAGUAU” are 57 nM and 46.7 nM.
Regarding “AGGAGACAUGAGGAUCACCCAUGUGAGAAGAGGCGAGGAUAUCGAAAAAAAAAAAAAAAACGAGAAGGCGCGAGAA”, the “apparent Kd” value is, setting by setting: under setting [3], 71 nM; under setting [4], 39.3 nM.
On the same counts, the results for “UGUGUUAUUGGAGGAUAUCGAUAUCAAACAUGAGGAUCACCCAUGUUGAGGAUCACACAUGUAAAUGAGAAGGCCGACGUAGUG” are 12.5 nM and 16.2 nM.
On the same counts, the results for “AGUAACAUACUCAACAUGAGGAUCACCCAUGUACUCUCUUGUAAGGAUAUACAUUCGUAUUGAUAGUAGAAGGUACCAAUUAAG” are 53.5 nM and 57.4 nM.
Consider “UGUAUGGACAGAGGAUAUACCGAUAGGAUCUACUAUCGAACAAUCCUCACAUGAGGAUCACCCAUGUAGAAGGCUGUCCAUACU”, for which the “apparent Kd” value is 24.1 nM under setting [1] and 283 nM under setting [2].
For “CUCAUGUGAGGAUAUGUGAUCUGCUUUCUGUGUAGAUGAUCACAGAAGGCACAUGAGGAUCACCCAUGUAGAUC”, the “apparent Kd” value came out at 70.5 nM under setting [1] and 29.6 nM under setting [2].
“GUCAGCUCGUGAGGAUAUACAUGUGCUGGAGACAGCACUAUUAAGUUCACAUGAGGAUCACCCAUGUAGAAGGCACGAGCUGAU”: the “apparent Kd” value reads like this: under setting [1], 15.9 nM; under setting [2], 20.8 nM.
With “AUCGGGAGAGGAUAUACAUGAGGAUCACCCAUGUUGGGAACAUCGGUUUGUUAGUUUCGUAGAAGGCUCGGGCG”, the “apparent Kd” value under setting [1] worked out at 45.5 nM and the “apparent Kd” value under setting [2] came to 59.6 nM.
For “ACGGCUUAGUCAGGAUAUACAAGAUUGUGAGACUACAUGAGGAUCACCCAUGUAGAAGGGACUAAUCGUCUGAACAUUGCUUUC”, the “apparent Kd” value by setting is: under setting [1], 7.58 nM; under setting [2], 22.1 nM.
For “UUGGUACAUGAGGAUCACCCAUGUGGGUCGGUCGCAGGAUAUGCCCGUGGGCGCUUGCGGGCAGAAGGGUGCCGUA”, the “apparent Kd” value was determined as 392 nM under setting [3] and 102 nM under setting [4].
For “AGUGGGCUAGGAUAUCGAUGAACUCACAUGAGGAUCACCCAUGUGUCUUCGGUGGGCUCACGAGAAGGAGUAAGUU”, the “apparent Kd” value by setting is: under setting [1], 17.6 nM; under setting [2], 23.2 nM.
On the same counts, the results for “GCUAUAGAUGUAGGAUAUCAUAUAGAAGCUAUGUGAGAAGGACAUGAGGAUCACCCAUGUCAAUGGAUGGAGCGAAGUUAUGGC” are 43.4 nM and 57.7 nM.
For the sequence “AAUUAGGUCACAGGAUAUACAACAUCCAAUGCUGUAGAAGGGUGUCACAAUCAUAGCUGACAUGAGGAUCACCCAUGUAUCCAC”, the “apparent Kd” value runs as follows: under setting [3], 202 nM; under setting [4], 106 nM.
As for “UGACGGAGCAGAGGAUAUACAUGAGGAUCACCCAUGUAAGAUCUCCAGGAAACUGGAGAUCAAAUGUAGAAGGCUGCUCCGUCA”, the “apparent Kd” value under setting [1] stood at 18.1 nM and the “apparent Kd” value under setting [2] stood at 56 nM.
As for “UUGGACGUCGUAGGAUAUGUAGGAUAUUCCUACAUGAGGAUCACCCAUGUUGACAUGGAAGAAGGACAGGAGGACGAUGUCCAU”, the “apparent Kd” value was determined as 346 nM under setting [3] and 7.82 nM under setting [4].
As to “AAACAGGCAGGAUAUACAUGAGGAUCACCCAUGUGCAUAAACUGGCUGCGUCCGAAUCGUAGAAGGGCCUGCAU”, the “apparent Kd” value is 502 nM under setting [1] and 126 nM under setting [2].
On to “GUCACCUCGUGAGGAUAUACAACACUGCUUCGGCAGUGUAUUAAGAUCACAUGAGGAUCACCCAUGUAGAAGGCACGAGCUGAU”, for which the “apparent Kd” value reads like this: under setting [1], 17.2 nM; under setting [2], 221 nM.
Regarding “GUUUCACAUGAGGAUCACCCAUGUGAGGAUAUCUAUUUGUUAACCGUAGUUAAUAGAUAGAGAAGGCGCGUGAU”, the “apparent Kd” value under setting [1] is 69 nM and the “apparent Kd” value under setting [2] was 74.5 nM.
For the sequence “AACCAACAUGAGGAUCACCCAUGUUCUCAGACGUUUAGGUCACAGGAUAUUCGUGCUUGUGGGACGGAGAAGGGUGCCUCGCUG”, the “apparent Kd” value is 92.7 nM under setting [3] and 125 nM under setting [4].
As for “UCUGCCGCCGUGAGGAUAUGCCCGCAAAAACGCGGGCAGAAGGCACAUGAGGAUCACCCAUGUCCCGCGGUUUU”, the “apparent Kd” value reads like this: under setting [1], 13.9 nM; under setting [2], 33.6 nM.
For “CGCUAGUCAGGAUAUACGAACAUGUCACAAGACGUGAAGGGACAUGAGGAUCACCCAUGUAGAAGGGACUAGCA”, the “apparent Kd” value came out at 44.1 nM under setting [1] and 171 nM under setting [2].
Consider “CCAGCGUGUGUGAGGAUAUGCUGGUCCUUGGAUCAGCAGAAGGCACAUGAGGAUCACCCAUGUGAGAGCGUUGG”, for which the “apparent Kd” value is, setting by setting: under setting [1], 19.6 nM; under setting [2], 86.1 nM.
On the same counts, the results for “GGUGUGAGGCAGGAUAUGCUAUAUGUAAGUAAUGCAGAAGGGUCUACAUGAGGAUCACCCAUGUGUGCGGUAGA” are 105 nM and 311 nM.
On the same counts, the results for “UUUUAACAUGAGGAUCACCCAUGUGAGGAUAUCGUUUUUUUUAUUAAUAUUAAUAAAACGAGAAGGCACAUUUU” are 149 nM and 149 nM.
